{"source": "ChEMBL document CHEMBL4138266", "about": "“Lysine Analogue of Polymyxin B as a Significant Opportunity for Photodynamic Antimicrobial Chemotherapy” (ACS Med Chem Lett, 2018)", "key": {"Pseudomonas aeruginosa [1]": {"test_system": "Pseudomonas aeruginosa", "assay": "Photobactericidal activity against Pseudomonas aeruginosa CIP76110 irradiated with white light at 4.83 mW/cm2 for 20 hrs", "assay_type": "functional", "details": "CIP76110, light or radiation study", "summary_of_the_method": "(§1)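 Minimal bactericidal concentration (MBC) was determined in tryptic soy medium with log-phase bacteria at 37 °C. Plates were either kept in the dark or given 20 h of white light at 4.83 mW/cm². MBC was taken as the concentration killing 99.99% of bacteria, i.e. a 4-log reduction versus the untreated control.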"}, "Pseudomonas aeruginosa [2]": {"test_system": "Pseudomonas aeruginosa", "assay": "Bactericidal activity against Pseudomonas aeruginosa CIP76110 incubated for 30 mins under dark conditions", "assay_type": "organism-based", "details": "0.5 h", "summary_of_the_method": "as §1"}, "Escherichia coli [3]": {"test_system": "Escherichia coli", "assay": "Photobactericidal activity against Escherichia coli CIP54.8T irradiated with white light at 4.83 mW/cm2 for 20 hrs", "assay_type": "functional", "details": "light or radiation study", "summary_of_the_method": "as §1"}, "Escherichia coli [4]": {"test_system": "Escherichia coli", "assay": "Bactericidal activity against Escherichia coli CIP54.8T incubated for 30 mins under dark conditions", "assay_type": "organism-based", "details": "0.5 h", "summary_of_the_method": "as §1"}, "Staphylococcus aureus [5]": {"test_system": "Staphylococcus aureus", "assay": "Photobactericidal activity against Staphylococcus aureus CIP76.25 irradiated with white light at 4.83 mW/cm2 for 20 hrs", "assay_type": "functional", "details": "CIP76.25, light or radiation study", "summary_of_the_method": "as §1"}, "Staphylococcus aureus [6]": {"test_system": "Staphylococcus aureus", "assay": "Bactericidal activity against Staphylococcus aureus CIP76.25 incubated for 30 mins under dark conditions", "assay_type": "ADME, organism-based", "details": "0.5 h", "summary_of_the_method": "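S. aureus exposed to compound in PBS 1X for 30 min at 37 °C, then washed three times with PBS. The light arm was white LED irradiation at 4.83 mW/cm² (7 J/cm² = 24 min) at 37 °C. Survival was expressed as % of initial bacterial density.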"}}, "data": [{"smiles": "CCCCCCCC(=O)N[C@@H](CS)C(=O)N[C@H](C(=O)N[C@@H](CCCCN)C(=O)N[C@H]1CCNC(=O)[C@H]([C@@H](C)O)NC(=O)[C@H](CCCCN)NC(=O)[C@H](CCCCN)NC(=O)[C@H](CC(C)C)NC(=O)[C@@H](Cc2ccccc2)NC(=O)[C@H](CCCCN)NC1=O)[C@@H](C)O", "values": [{"measurement": "MBC", "setting": "Pseudomonas aeruginosa [1]", "result": "> 100", "unit": "µM"}, {"measurement": "MBC", "setting": "Pseudomonas aeruginosa [2]", "result": "> 100", "unit": "µM"}, {"measurement": "MBC", "setting": "Escherichia coli [3]", "result": 50, "unit": "µM"}, {"measurement": "MBC", "setting": "Escherichia coli [4]", "result": 50, "unit": "µM"}]}, {"smiles": "C[n+]1ccc(-c2c3nc(c(-c4cc[n+](C)cc4)c4ccc([nH]4)c(-c4cc[n+](C)cc4)c4nc(c(-c5cc[n+](C)cc5)c5ccc2[nH]5)C=C4)C=C3)cc1", "values": [{"measurement": "MBC", "setting": "Staphylococcus aureus [5]", "result": 5, "unit": "µM"}, {"measurement": "MBC", "setting": "Pseudomonas aeruginosa [1]", "result": 20, "unit": "µM"}, {"measurement": "MBC", "setting": "Escherichia coli [3]", "result": 18, "unit": "µM"}]}, {"smiles": "CCCCCCCC(=O)N[C@@H](CS)C(=O)N[C@H](C(=O)N[C@@H](CCN)C(=O)N[C@H]1CCNC(=O)[C@H]([C@@H](C)O)NC(=O)[C@H](CCN)NC(=O)[C@H](CCN)NC(=O)[C@H](CC(C)C)NC(=O)[C@@H](Cc2ccccc2)NC(=O)[C@H](CCN)NC1=O)[C@@H](C)O", "values": [{"measurement": "MBC", "setting": "Staphylococcus aureus [5]", "result": "> 50", "unit": "µM"}, {"measurement": "MBC", "setting": "Staphylococcus aureus [6]", "result": "> 50", "unit": "µM"}, {"measurement": "MBC", "setting": "Pseudomonas aeruginosa [1]", "result": 10, "unit": "µM"}, {"measurement": "MBC", "setting": "Pseudomonas aeruginosa [2]", "result": 10, "unit": "µM"}, {"measurement": "MBC", "setting": "Escherichia coli [3]", "result": 5, "unit": "µM"}, {"measurement": "MBC", "setting": "Escherichia coli [4]", "result": 5, "unit": "µM"}]}]}
